# System: Cavia porcellus
# Assay: Maximum increase in the coronary flow of isolated guinea pig heart when a dose of 10 ug/heart is administered
# Format: functional
# How it was run: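 Langendorff-perfused isolated guinea pig heart, with Krebs-Henseleit fluid gassed with 95% O2/5% CO2, at 34 ± 1 °C and 60 cm H2O perfusion pressure. Compound was dissolved in propylene glycol at 100 μg/mL and infused at 0.1 mL/min. Coronary flow was read by electromagnetic flowmeter before and after infusion and expressed as percentage gain; mean ± SE of five experiments.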
row,Compound,Max increase in coronary flow [%]
1,CCOP(=O)(OCC)OCc1ccc(-c2nc3ccccc3s2)cc1,47.7
2,CCOP(=O)(Cc1ccc(-c2nc(-c3ccccc3)c(-c3ccccc3)s2)cc1)OCC,23
3,CCOP(=O)(OCC)c1ccc(-c2nc3ccccc3s2)cc1,27.2
4,CCOP(=O)(Cc1ccc(-c2nc3ccccc3[nH]2)nc1)OCC,27.1
5,CCOP(=O)(CCc1ccc(-c2nc3ccccc3s2)cc1)OCC,40.7
6,CCOP(=O)(/C=C/c1ccc(-c2nc3ccccc3s2)cc1)OCC,49.5
7,CCOP(=O)(CCOc1ccc(-c2nc3ccccc3s2)cc1)OCC,27.2
8,CCOP(=O)(Cc1ccc(-c2nc3ccccc3s2)s1)OCC,51.1
9,CCOP(=O)(Cc1ccc(-c2nc3ccccc3s2)nc1)OCC,94
10,CCOP(=O)(Cc1cccnc1)OCC,21.4
11,CCOP(=O)(Cc1ccc(-c2nc(-c3ccccc3)cs2)cc1)OCC,60.3
12,CCOP(=O)(Cc1ccc(-c2nc3ccccc3o2)nc1)OCC,38.7
13,CCOP(=O)(Cc1ccc(-c2nccs2)nc1)OCC,23.2
14,CCOP(=O)(Cc1ccc(-c2nc3ccccc3s2)cc1)OCC [FOSTEDIL],79.9

# — ChEMBL document CHEMBL1124524, “Organic phosphorus compounds. 2. Synthesis and coronary vasodilator activity of (benzothiazolylbenzyl) phosphonate derivatives” (1989)
